In ChEMBL document CHEMBL1240447, “Synthesis and bioactivity of sphingosine kinase inhibitors and their novel aspirinyl conjugated analogs” (Eur J Med Chem, 2010):
Calls of active or inactive are those of the source. The calls are words filed in the database; no cut-off is given here.

Legend:
[1] = Cytotoxicity against human U87MG cells after 72 hrs by SRB assay; type: functional, cell-based, U-87MG ATCC; conditions: U-87 MG
[2] = system: HeLa; experiment: Cytotoxicity against human HeLa cells after 72 hrs by SRB assay; type: functional, cell-based
[3] = system: NCI-H460; experiment: Cytotoxicity against human H460 cells after 72 hrs by SRB assay; type: functional, cell-based; conditions: NCI-H460, 72 h
[4] = system: NCI-H226; experiment: Cytotoxicity against human NCI-H226 cells after 72 hrs by SRB assay; type: functional, cell-based; conditions: NCI-H226, 72 h
[5] = Cytotoxicity against human H441 cells after 72 hrs by SRB assay; type: functional, cell-based; conditions: NCI-H441, 72 h
[6] = system: A549; experiment: Cytotoxicity against human A549 cells after 72 hrs by SRB assay; type: functional, cell-based; conditions: A549, 72 h
[7] = system: MDA-MB-231; experiment: Cytotoxicity against human MDA-MB-231 cells after 72 hrs by SRB assay; type: functional, cell-based; conditions: MDA-MB-231, 72 h
[8] = system: MIA PaCa-2; experiment: Cytotoxicity against human MIAPaCa2 cells after 72 hrs by SRB assay; type: functional, cell-based; conditions: MIA PaCa-2, 72 h
[9] = Cytotoxicity against human MCF10A cells after 72 hrs by SRB assay; type: cell-based; conditions: MCF-10A
[10] = system: MEF; experiment: Cytotoxicity against MEF after 72 hrs by SRB assay; type: cell-based; conditions: Mus musculus
[11] = system: Serum; experiment: Metabolic stability of the compound in fetal bovine serum assessed as conversion of SKI-2 after 2 hrs by HPLC analysis; type: ADME, cell-free, Bos taurus; conditions: cattle
Outline: (§1)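 Compound in DMSO, 1 mg/mL, added to 5 mL DMEM with 10% FBS (no cells) and shaken at 37 °C; samples at 0, 2, 16 and 72 h filtered and run on C18 HPLC; conjugate remaining and released parent SKI expressed as percentages of peak areas per time point.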

[12] = system: Serum; experiment: Metabolic stability of the compound in fetal bovine serum assessed as conversion of SKI-2 after 16 hrs by HPLC analysis; type: ADME, cell-free, Bos taurus; conditions: cattle; outline: as §1
[13] = system: Serum; experiment: Metabolic stability of the compound in fetal bovine serum assessed as conversion of SKI-2 after 72 hrs by HPLC analysis; type: ADME, cell-free, Bos taurus; conditions: cattle; outline: as §1
[14] = Metabolic stability of the compound in fetal bovine serum assessed as compound remaining after 72 hrs by HPLC analysis; type: ADME, cell-free, Bos taurus; conditions: cattle, read-out: Stability; outline: as §1
[15] = Chemical stability of the compound assessed as compound remaining after 72 hrs by HPLC analysis; type: physicochemical
Outline: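 Compound in DMSO, 1 mg/mL, added to 5 mL serum-free DMEM (no cells) and shaken at 37 °C; samples taken at 0, 2, 16 and 72 h, filtered and analyzed by C18 HPLC; percentages of parent and conjugate peak areas calculated per time point.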

[16] = molecular target: Sphingosine kinase 1 (Homo sapiens) (UniProt Q9NYA1); experiment: Inhibition of Sphingosine kinase 1 in human HeLa cells at 1.25 uM pre-incubated for 24 hrs; type: cell-based
Sequence of Sphingosine kinase 1 (Homo sapiens) (Q9NYA1 whole entry): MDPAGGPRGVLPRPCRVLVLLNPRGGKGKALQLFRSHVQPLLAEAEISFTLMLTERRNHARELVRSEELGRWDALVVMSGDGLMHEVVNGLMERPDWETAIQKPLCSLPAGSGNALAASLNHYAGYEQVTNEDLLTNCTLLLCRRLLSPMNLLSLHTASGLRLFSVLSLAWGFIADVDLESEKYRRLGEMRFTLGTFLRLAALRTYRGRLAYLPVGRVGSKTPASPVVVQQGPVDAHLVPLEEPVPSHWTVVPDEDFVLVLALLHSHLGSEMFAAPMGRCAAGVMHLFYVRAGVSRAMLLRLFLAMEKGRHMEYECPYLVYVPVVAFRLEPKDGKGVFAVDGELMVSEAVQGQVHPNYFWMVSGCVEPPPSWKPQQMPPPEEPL
Outline: (§2)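 HeLa cells preincubated 24 h with compound or DMSO; cytosol (100,000g supernatant) at 10 µg protein incubated with 50 µM D-erythro-sphingosine, 200 µM ATP plus [γ-32P]ATP in pH 7.4 Tris buffer, 30 min, 37 °C; S1P resolved by TLC and quantified by scintillation counting; triplicate.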

[17] = molecular target: Sphingosine kinase 1 (Homo sapiens) (UniProt Q9NYA1); experiment: Inhibition of Sphingosine kinase 1 in human HeLa cells at >=5 uM pre-incubated for 24 hrs; type: cell-based; outline: as §2
[18] = Half life in C3H-HEJ mouse serum at 60 mg/kg, ip up to 16 hrs by HPLC analysis; type: ADME, organism-based; design: dose 60 mg/kg, route intraperitoneal
[19] = system: Serum; experiment: Metabolic stability of the compound in fetal bovine serum assessed as conversion of SKI-1 after 16 hrs by HPLC analysis; type: ADME, cell-free, Bos taurus; conditions: cattle; outline: as §1

Row | SMILES | IC50 [1] | IC50 [2] | IC50 [3] | IC50 [4] | IC50 [5] | IC50 [6] | IC50 [7] | IC50 [8] | IC50 [9] | IC50 [10] | Stability [11] | Stability [12] | Stability [13] | remaining at 72 h [14] | Stability [15] | Activity [16] | Activity [17] | half-life [18] | Stability [19]
1 | CC(=O)Oc1ccccc1C(=O)Oc1ccc(Nc2nc(-c3ccc(Cl)cc3)cs2)cc1 | 8.1 µM | 11.2 µM | 9.1 µM | 6.7 µM | 5.7 µM | 5.9 µM | 8.4 µM | 8.7 µM | 11.3 µM | 9.4 µM | 15% | 50% | 75% | 25% | Stable | Active | Active | – | –
2 | Oc1ccc(Nc2nc(-c3ccc(Cl)cc3)cs2)cc1 | 10.7 µM | 9.1 µM | 9.2 µM | 8.6 µM | 8 µM | 7.8 µM | 8.2 µM | 7.7 µM | 14.5 µM | 8.9 µM | – | – | – | – | – | – | – | – | –
3 | O=C(N/N=C/c1c(O)ccc2ccccc12)c1cc(-c2ccc3ccccc3c2)n[nH]1 | 1 µM | 1 µM | 3.2 µM | 5.7 µM | 2 µM | 3.8 µM | 4.4 µM | 4.8 µM | 4.1 µM | 5 µM | – | – | – | – | – | – | – | 7 h | –
4 | CC(=O)Oc1ccccc1C(=O)Oc1ccc2ccccc2c1/C=N/NC(=O)c1cc(-c2ccc3ccccc3c2)n[nH]1 | 1.5 µM | 1 µM | 1.2 µM | 1.7 µM | 0.6 µM | 0.9 µM | 1.3 µM | 1.6 µM | 2.6 µM | 5.5 µM | – | – | – | – | Stable | Active | Active | 10 h | 80%
